# According to PMC7036014 (Molecular cell, 2019):
# Numbering of substitutions follows the chain as printed.
# Tests used:
# SIRT1 [1] = target: T1, SIRT1 (Homo sapiens, UniProt Q96EB6); assay: HPLC-MS/MS SIRT1 deacetylation assay with acetylated peptide substrates; format: biochemical; settings: for activation of SIRT1 towards mutant p53 peptide (p53-W): 250 nM 18:1, 10 μM resveratrol, 1 μM SRT1720; for allosteric activation of SIRT1 towards wild-type p53 peptide: p53 peptide lacking hydrophobic residue at +1 or +6
# T1 sequence (Q96EB6 1-747): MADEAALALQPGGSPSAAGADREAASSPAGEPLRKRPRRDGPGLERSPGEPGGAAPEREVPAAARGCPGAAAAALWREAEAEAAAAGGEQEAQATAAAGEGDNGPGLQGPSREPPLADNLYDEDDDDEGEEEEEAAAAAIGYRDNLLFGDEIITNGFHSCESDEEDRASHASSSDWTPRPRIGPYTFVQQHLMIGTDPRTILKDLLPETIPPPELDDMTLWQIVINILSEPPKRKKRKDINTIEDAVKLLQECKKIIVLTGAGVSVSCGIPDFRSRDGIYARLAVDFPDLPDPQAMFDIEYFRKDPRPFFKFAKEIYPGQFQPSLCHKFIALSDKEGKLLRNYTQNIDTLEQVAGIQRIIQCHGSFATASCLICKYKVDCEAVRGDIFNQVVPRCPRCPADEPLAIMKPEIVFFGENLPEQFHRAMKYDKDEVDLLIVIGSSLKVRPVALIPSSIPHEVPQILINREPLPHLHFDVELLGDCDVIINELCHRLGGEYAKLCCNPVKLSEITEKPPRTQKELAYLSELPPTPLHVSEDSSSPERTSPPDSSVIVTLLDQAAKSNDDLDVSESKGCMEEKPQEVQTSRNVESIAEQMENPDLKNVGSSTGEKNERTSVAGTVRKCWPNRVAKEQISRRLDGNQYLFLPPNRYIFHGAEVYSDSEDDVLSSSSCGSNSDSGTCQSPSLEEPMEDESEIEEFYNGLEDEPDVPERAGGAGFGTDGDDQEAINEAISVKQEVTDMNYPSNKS
# How it was run: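 Recombinant SIRT1 (1 μM, E. coli-expressed) incubated with acetylated peptide (0–250 μM) plus fatty acid in 25 mM Tris, pH 8.0, 50 mM NaCl, 1 mM DTT, 1 mM NAD+ for 60 min at 37°C. Deacetylation quantified by HPLC-MS/MS with positive-mode electrospray. Km, Vmax and kcat obtained from Lineweaver-Burk plots.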
# SIRT1 [2] = target: T1, SIRT1; assay: Intrinsic tryptophan fluorescence quenching binding assay, SIRT1; settings: for Kd, SIRT1: tryptophan quenching
# SIRT1 [3] = target: T1, SIRT1; assay: 1,8-ANS displacement assay, SIRT1; format: binding; settings: for Ki, SIRT1: displacement of 1,8-ANS
# [4] = target: T2, recombinant full-length murine PLIN5 (Mus musculus, UniProt Q8BVZ1); assay: Intrinsic tryptophan fluorescence quenching binding assay, PLIN5; settings: for binding curve, PLIN5: tryptophan fluorescence
# T2 sequence (Q8BVZ1 1-463): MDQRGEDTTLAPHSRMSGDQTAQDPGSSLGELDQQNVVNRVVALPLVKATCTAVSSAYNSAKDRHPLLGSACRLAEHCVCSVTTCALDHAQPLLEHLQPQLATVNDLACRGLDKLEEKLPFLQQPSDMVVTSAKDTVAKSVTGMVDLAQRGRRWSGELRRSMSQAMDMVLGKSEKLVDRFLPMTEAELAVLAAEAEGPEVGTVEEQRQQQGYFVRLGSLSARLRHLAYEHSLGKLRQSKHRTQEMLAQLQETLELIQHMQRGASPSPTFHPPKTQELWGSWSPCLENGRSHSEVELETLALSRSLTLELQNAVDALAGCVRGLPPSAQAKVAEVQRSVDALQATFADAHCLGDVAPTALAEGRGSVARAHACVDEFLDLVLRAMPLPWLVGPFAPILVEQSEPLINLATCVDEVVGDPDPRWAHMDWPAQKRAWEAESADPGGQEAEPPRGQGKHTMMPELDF
# How it was run: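 Protein at 150 nM in 10 mM NaH2PO4, pH 7.5, titrated with ethanolic fatty acid. Excitation 295 nm, emission scanned 300–400 nm. Signal corrected for buffer-plus-ligand background. ΔF (F0−F) plotted against ligand to give a saturation curve. Kd taken from linear regression of the double-reciprocal transform. PLIN5: untagged full-length murine recombinant protein, n=4.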
# SIRT1 [5] = target: T1, SIRT1; assay: Circular dichroic analysis of SIRT1 secondary structure with ligand; settings: for shape of the CD spectrum of SIRT1: addition of ligand; for α-helical content of SIRT1: with ligand, 23% without ligand
# PLIN5-pM (S155E) = target: T3, PLIN5-pM (S155E) (Mus musculus, UniProt Q8BVZ1, S155E); assay: Tryptophan fluorescence quenching binding assay, PLIN5-pM; parameters: species or system murine; settings: for increase in binding affinity of PLIN5-pM: PLIN5-pM vs comparator
# T3 sequence (Q8BVZ1 1-463 S155E): T2 sequence (Q8BVZ1 1-463) with S155E
# PLIN5 = target: T4, PLIN5 (Mus musculus, UniProt Q8BVZ1); assay: 1,8-ANS displacement assay, PLIN5; format: binding, murine
# T4 sequence (Q8BVZ1 1-463): T2 sequence (Q8BVZ1 1-463)
# How it was run: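 Untagged recombinant PLIN5 (His-MBP tag removed by TEV protease) at 1 μM with 500 nM 1,8-ANS in 50 mM sodium phosphate, pH 7.5, 25°C. Competitor lipids added in increasing amounts, each mixed 60 s before reading fluorescence. I50 taken from the normalized displacement curve. Ki = I50/(1+[L]/KD), using the ANS KD from a Scatchard analysis of a protein titration.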
# PGC-1α activity, MEFs = assay: PGC-1α luciferase reporter assay in MEFs; format: cell-based, mouse; settings: for PGC-1α activity with cAMP, individual fatty acid loading: vs non-loaded or 18:0/16:0 loaded cells; for activation of PGC-1α in Sirt1 knockout cells rescued with GFP tagged human Sirt1: Sirt1 knockout MEFs + human Sirt1
# [6] = system: PGC-1α activity, primary hepatocytes; assay: PGC-1α luciferase reporter assay in primary hepatocytes; format: cell-based, mouse; settings: hepatocytes preloaded with fatty acid
# [7] = system: cellular cAMP levels, MEF cells; assay: cAMP-Glo Assay in MEF cells; format: cell-based, mouse; settings: 6 hrs 500 μM 18:1, no Iso/IBMX
# How it was run: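 MEFs in DMEM/10% FBS given 2% fatty-acid-free BSA or 500 μM 18:1–BSA complex for 6 or 16 h. Then washed and switched to serum-free DMEM with DMSO or 20 μM isoproterenol/500 μM IBMX for 20 min. cAMP-Glo steps at room temperature: lysis 15 min, detection solution 20 min, Kinase-Glo 10 min. n=12–16.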
# PLIN5-pM = target: T5, PLIN5-pM (Mus musculus, UniProt Q8BVZ1, S155E); assay: Circular dichroic analysis of PLIN5-pM with ligand; parameters: species or system murine; settings: addition of ligand
# T5 sequence (Q8BVZ1 1-463 S155E): T2 sequence (Q8BVZ1 1-463) with S155E
# How it was run: (§1)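 Far-UV CD spectra of the PLIN5 phospho-mutants in 10 mM NaH2PO4, pH 7.5, with 10 mM NaCl, with and without ligand. Run at 25°C in a 1 mm path cuvette. Ligand incubated 2–5 min before each scan. Each spectrum is the average of ten scans, repeated in triplicate.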
# [8] = system: PGC-1α activity, mouse L-cells; assay: PGC-1α luciferase reporter assay in L-cells; format: cell-based; settings: Plin5 knockout L-cells
# PLIN5-pD = target: T6, PLIN5-pD (Mus musculus, UniProt Q8BVZ1, S155A); assay: Circular dichroic analysis of PLIN5-pD with ligand; parameters: species or system murine; settings: addition of ligand
# T6 sequence (Q8BVZ1 1-463 S155A): T2 sequence (Q8BVZ1 1-463) with S155A
# How it was run: as §1
# [9] = acetylated PGC-1α peptide substrate
# [10] = acetylated FOXO3a peptide substrate
# [11] = fixed amounts of PGC-1α, FOXO3a and H3 peptides, 150 or 600 nM 18:1
smiles,measurement,setting,value
"CCCCCCCCCCCCCCCC(=O)O [16:0, palmitic acid]",stimulation of SIRT1 deacetylase activity,SIRT1 [1]; [9],unable to stimulate
same,"Kd, SIRT1",SIRT1 [2],No fatty acid binding was observed
same,"Ki, SIRT1",SIRT1 [3],not observed
same,"binding curve, PLIN5",[4],Saturable binding curves
same,shape of the CD spectrum of SIRT1,SIRT1 [5],did not alter
"CCCCCC/C=C\CCCCCCCC(=O)O [16:1, palmitoleic acid]",Kd,PLIN5-pM (S155E),0.023 ± 0.003 µM
same,increase in binding affinity of PLIN5-pM,PLIN5-pM (S155E),3.4 fold
same,Km of SIRT1 towards the PGC-1α peptide,SIRT1 [1]; [9],lowering
same,SIRT1 catalytic efficiency (Kcat/Km) towards the PGC-1α peptide,SIRT1 [1]; [9],increase
same,Ki,PLIN5,9.9 ± 0.07 µM
same,Kd,SIRT1 [2],0.1 ± 0.003 µM
same,Ki,SIRT1 [3],12.5 ± 0.06 µM
same,Kd,[4],0.082 ± 0.012 µM
same,"binding curve, PLIN5",[4],Saturable binding curves
same,"PGC-1α activity with cAMP, individual fatty acid loading","PGC-1α activity, MEFs",synergized with cAMP
same,α-helical content of SIRT1,SIRT1 [5],25.9%
"CCCCCCCCCCCCCCCCCC(=O)O [18:0, stearic acid]",stimulation of SIRT1 deacetylase activity,SIRT1 [1]; [9],unable to stimulate
same,Ki,PLIN5,17.7 ± 0.04 µM
same,"Kd, SIRT1",SIRT1 [2],No fatty acid binding was observed
same,"Ki, SIRT1",SIRT1 [3],not observed
same,"binding curve, PLIN5",[4],Saturable binding curves
same,shape of the CD spectrum of SIRT1,SIRT1 [5],did not alter
"CCCCCCCC/C=C\CCCCCCCC(=O)O [18:1, oleic acid]",PGC-1α activity response to cAMP and protein overexpression,[6],further enhanced
same,Kd,PLIN5-pM (S155E),0.036 ± 0.008 µM
same,increase in binding affinity of PLIN5-pM,PLIN5-pM (S155E),2.4 fold
same,"cellular cAMP levels, acute exposure",[7],increased
same,effect on Km and catalytic efficiency on co-addition with resveratrol,"SIRT1 [1]; PGC-1α peptide, co-addition of 18:1 and resveratrol vs single compound",not additive
same,Km of SIRT1 towards the FOXO3a peptide,SIRT1 [1]; [10],reduced
same,SIRT1 catalytic efficiency towards the FOXO3a peptide,SIRT1 [1]; [10],increased
same,Km of SIRT1 towards the PGC-1α peptide,SIRT1 [1]; [9],lowering
same,SIRT1 catalytic efficiency (Kcat/Km) towards the PGC-1α peptide,SIRT1 [1]; [9],increase
same,enzyme velocity,SIRT1 [1]; [9],without a significant change
same,"deacetylase activity towards FOXO3a and PGC-1α peptides, competition assay",SIRT1 [1]; [11],increased
same,"deacetylase activity towards H3, competition assay",SIRT1 [1]; [11],decreased
same,activation of SIRT1 towards mutant p53 peptide (p53-W),SIRT1 [1],activated
same,allosteric activation of SIRT1 towards wild-type p53 peptide,SIRT1 [1],did not respond
same,Ki,PLIN5,4 ± 0.13 µM
same,shape of the CD spectrum of PLIN5-pM,PLIN5-pM,robustly altered
same,Kd,SIRT1 [2],0.081 ± 0.009 µM
same,Ki,SIRT1 [3],5.6 ± 0.12 µM
same,Kd,[4],0.089 ± 0.002 µM
same,"binding curve, PLIN5",[4],Saturable binding curves
same,regulation of PGC-1α activity in L-Cells lacking Plin5,[8],PLIN5 was required
same,"basal PGC-1α activity, acute exposure","PGC-1α activity, MEFs; 6 hrs, 500 μM 18:1",increased
same,requirement of PKA-stimulated lipolysis for activation of PGC-1α,"PGC-1α activity, MEFs; PKA or ATGL inhibitors",required
same,regulation of PGC-1α activity in MEFs lacking Sirt1,"PGC-1α activity, MEFs; Sirt1 knockout MEFs",SIRT1 was required
same,activation of PGC-1α in Sirt1 knockout cells rescued with GFP tagged human Sirt1,"PGC-1α activity, MEFs",restored
same,PGC-1α activity upon stimulation of β-adrenergic signaling,"PGC-1α activity, MEFs; acute and overnight loading vs non-loaded cells, isoproterenol/IBMX",enhanced
same,"PGC-1α activity with cAMP, individual fatty acid loading","PGC-1α activity, MEFs",synergized with cAMP
same,α-helical content of SIRT1,SIRT1 [5],28.6%
same,CD spectrum changes of PLIN5-pD,PLIN5-pD,more subtle changes
"CCCCC/C=C\C/C=C\C/C=C\C/C=C\CCCC(=O)O [20:4, arachidonic acid]","binding curve, PLIN5",[4],Saturable binding curves
"CN(C)C(=O)Nc1cccc(-c2ccc(N(C)C)cc2)c1 [ATGLstatin, reference compound]",effects of β-adrenergic stimulation on PGC-1α activity in 18:1 loaded cells,"PGC-1α activity, MEFs; 30 μM ATGL inhibitor",blocked
"O=C(Nc1ccccc1-c1cn2c(CN3CCNCC3)csc2n1)c1cnc2ccccc2n1 [SRT1720, reference compound]",activation of SIRT1 towards mutant p53 peptide (p53-W),SIRT1 [1],activated
same,allosteric activation of SIRT1 towards wild-type p53 peptide,SIRT1 [1],did not respond
"Oc1ccc(/C=C/c2cc(O)cc(O)c2)cc1 [resveratrol, reference compound]",activation of SIRT1 towards mutant p53 peptide (p53-W),SIRT1 [1],activated
same,allosteric activation of SIRT1 towards wild-type p53 peptide,SIRT1 [1],did not respond
same,activation of PGC-1α in Sirt1 knockout cells rescued with GFP tagged human Sirt1,"PGC-1α activity, MEFs",restored
same,regulation of PGC-1α in Sirt1 knockout cells rescued with Sirt1-E230K mutant,"PGC-1α activity, MEFs; Sirt1 knockout MEFs + human Sirt1 E230K",did not restore
